29 compounds from ChEMBL document CHEMBL3045981, “Synthesis and insecticidal activities of novel N-sulfenyl-N'-tert-butyl-N,N'-diacylhydrazines. 2. N-substituted phenoxysulfenate derivatives” (2008) can be followed below.

Format in all cases: functional
Assay [1] relates to Mythimna separata. As to the kind of experiment: Stomach toxicity against Mythimna separata (Oriental armyworm) fourth-instar larvae reared on compound pre-treated corn leaves assessed as insect mortality at 5 mg/kg measured 4 days post compound treatment.
For assay [2], the system named is Mythimna separata. As to the kind of experiment: Stomach toxicity against Mythimna separata (Oriental armyworm) fourth-instar larvae reared on compound pre-treated corn leaves assessed as insect mortality at 2.5 mg/kg measured 4 days post compound treatment.
Assay [3] concerns Mythimna separata. As to the kind of experiment: Stomach toxicity against Mythimna separata (Oriental armyworm) fourth-instar larvae reared on compound pre-treated corn leaves assessed as insect mortality at 50 mg/kg measured 4 days post compound treatment.
Assay [4] relates to Mythimna separata. As to the kind of experiment: Stomach toxicity against Mythimna separata (Oriental armyworm) fourth-instar larvae reared on compound pre-treated corn leaves assessed as insect mortality at 25 mg/kg measured 4 days post compound treatment.
In assay [5] the test system is Mythimna separata. In words: Stomach toxicity against Mythimna separata (Oriental armyworm) fourth-instar larvae reared on compound pre-treated corn leaves assessed as insect mortality at 10 mg/kg measured 4 days post compound treatment.
The subject of assay [6] is Ostrinia furnacalis. As to the kind of experiment: Contact toxicity against Ostrinia furnacalis (Asian corn borer) fourth-instar larvae exposed to compound on thoracic tergite region assessed as insect mortality measured 48 hr post compound treatment. The method in brief:
(§1)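 Topical application: each fourth-instar larva received 1 µL of acetone dilution on the thoracic tergite via automatic microapplicator; five to seven concentrations. Acetone-only control. Usually 40 insects per dose, four replicates. Larvae returned to standard rearing at 25 ± 1 °C. Mortality read 48 h after treatment, Abbott-corrected, and LD50 (median lethal dose) derived.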

The subject of assay [7] is Spodoptera litura. As to the kind of experiment: Stomach toxicity against Spodoptera litura third-instar larvae reared on compound pre-treated cabbage leaves assessed as insect mortality measured 3 days post compound treatment. In short, it runs like this:
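Leaf-dip: cabbage leaf discs (5 cm × 3 cm) dipped 3 s in test solution, air-dried, placed singly in 80 cm³ boxes. Five third-instar larvae per disc. Water- and acetone-treated leaves as controls. Held at 25 ± 1 °C. Mortality scored on a dead/alive basis 3 days after treatment and Abbott-corrected.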

In assay [8] the test system is Helicoverpa armigera. In words: Contact toxicity against Helicoverpa armigerafourth-instar larvae exposed to compound on thoracic tergite region assessed as insect mortality measured 48 hr post compound treatment. The method in brief: as §1
For assay [9], the system named is Spodoptera litura. In words: Contact toxicity against Spodoptera litura fourth-instar larvae exposed to compound on thoracic tergite region assessed as insect mortality measured 48 hr post compound treatment. In short, it runs like this: as §1

Structures are written as SMILES. In brackets after ≈: the same amount, converted by molar mass.

For orientation: mortality means the percentage killed. As for `CCc1ccc(C(=O)N(N(SOc2ccccc2Cl)C(=O)c2cc(C)cc(C)c2)C(C)(C)C)cc1`, the mortality at 5 mg/kg in [1] was 95%. Further, the mortality at 2.5 mg/kg in assay [2] worked out at 80%.

Consider `CCc1ccc(C(=O)N(N(SOc2cccc(C(=O)OC)c2)C(=O)c2cc(C)cc(C)c2)C(C)(C)C)cc1`, for which, in assay [1], the mortality at 5 mg/kg turned out to be 90%. In addition, the mortality at 2.5 mg/kg in assay [2] was 80%.

In the case of `CCc1ccc(C(=O)N(N(SOc2ccccc2OC)C(=O)c2cc(C)cc(C)c2)C(C)(C)C)cc1`, the mortality at 5 mg/kg in [1] came to 90%. Also, the mortality at 2.5 mg/kg in assay [2] worked out at 80%.

`CCc1ccc(C(=O)N(N(SOc2cccc(OC)c2)C(=O)c2cc(C)cc(C)c2)C(C)(C)C)cc1`: in assay [1], the mortality at 5 mg/kg is 100%. In addition, the mortality at 2.5 mg/kg in assay [2] is 50%.

Turning to `Cc1cc(C)cc(C(=O)N(NC(=O)c2ccc3c(c2C)OC(C)C3)C(C)(C)C)c1` (stereo not drawn) [FUXIAN], the mortality at 5 mg/kg in assay [1] was 100%. Also, the mortality at 2.5 mg/kg in assay [2] is 90%.

`CCc1ccc(C(=O)N(N(SOc2cccc(Cl)c2)C(=O)c2cc(C)cc(C)c2)C(C)(C)C)cc1`: the mortality at 5 mg/kg in assay [1] worked out at 90%. The mortality at 2.5 mg/kg in [2] was 80%.

As for `CCc1ccc(C(=O)N(N(SOc2cccc(C)c2)C(=O)c2cc(C)cc(C)c2)C(C)(C)C)cc1`, the mortality at 5 mg/kg in [1] amounted to 95%. Moreover, the mortality at 2.5 mg/kg in assay [2] worked out at 70%.

As to `CCc1ccc(C(=O)N(N(SOc2ccccc2Br)C(=O)c2cc(C)cc(C)c2)C(C)(C)C)cc1`, the mortality at 5 mg/kg in assay [1] stood at 100%. In addition, the mortality at 2.5 mg/kg in assay [2] was 30%.

Take `CC(C)(C)N(NC(=O)c1ccc(Cl)cc1)C(=O)c1ccccc1` [HALOFENOZIDE]: in assay [3], the mortality at 50 mg/kg came to 100%. Also, the mortality at 5 mg/kg in [1] was found to be 70%. Also, the mortality at 2.5 mg/kg in [2] is 10%.

For `CC(C)(C)N(C(=O)c1ccccc1)N(SOc1ccccc1)C(=O)c1ccccc1`, the mortality at 25 mg/kg in assay [4] came to 100%. Besides, the mortality at 50 mg/kg in [3] is 100%. Moreover, the mortality at 10 mg/kg in assay [5] worked out at 0%.

Take `CCc1ccc(C(=O)N(N(SOc2ccc(Br)cc2)C(=O)c2cc(C)cc(C)c2)C(C)(C)C)cc1`: the mortality at 5 mg/kg in [1] came to 100%. In addition, the mortality at 2.5 mg/kg in assay [2] amounted to 50%.

Turning to `CCc1ccc(C(=O)N(N(SOc2ccc(C)cc2)C(=O)c2cc(C)cc(C)c2)C(C)(C)C)cc1`, in [1], the mortality at 5 mg/kg amounted to 100%. Moreover, in assay [2], the mortality at 2.5 mg/kg is 30%.

Regarding `COc1cccc(C(=O)N(N(SOc2ccc(Cl)cc2)C(=O)c2cc(C)cc(C)c2)C(C)(C)C)c1C`, the mortality at 5 mg/kg in assay [1] was 100%. Moreover, in [2], the mortality at 2.5 mg/kg worked out at 100%.

For the compound `CCc1ccc(C(=O)N(N(SOc2ccc(OC)cc2)C(=O)c2cc(C)cc(C)c2)C(C)(C)C)cc1`, in [1], the mortality at 5 mg/kg was determined as 100%. Moreover, the mortality at 2.5 mg/kg in assay [2] was 80%.

Regarding `CCc1ccc(C(=O)N(N(SOc2ccc(C)c(C)c2)C(=O)c2cc(C)cc(C)c2)C(C)(C)C)cc1`, in [1], the mortality at 5 mg/kg came to 70%. In [2], the mortality at 2.5 mg/kg was 10%.

In the case of `CC(C)(C)N(NC(=O)c1ccccc1)C(=O)c1ccccc1` [RH-5849], the mortality at 25 mg/kg in assay [4] was 70%. The mortality at 50 mg/kg in assay [3] is 100%. Also, the mortality at 10 mg/kg in assay [5] was 0%.

Take `Cc1cc(C)cc(C(=O)N(N(SOc2ccc(Cl)cc2)C(=O)c2ccc3c(c2C)OC(C)C3)C(C)(C)C)c1` (stereo not drawn): the mortality at 5 mg/kg in assay [1] worked out at 100%. The mortality at 2.5 mg/kg in assay [2] is 90%.

With `CCc1ccc(C(=O)N(N(SOc2ccccc2C)C(=O)c2cc(C)cc(C)c2)C(C)(C)C)cc1`, in assay [1], the mortality at 5 mg/kg is 100%. Further, the mortality at 2.5 mg/kg in assay [2] was found to be 60%.

For `CCc1ccc(C(=O)N(N(SOc2c(Cl)cc(Cl)cc2Cl)C(=O)c2cc(C)cc(C)c2)C(C)(C)C)cc1`, in assay [1], the mortality at 5 mg/kg was determined as 90%. In assay [2], the mortality at 2.5 mg/kg amounted to 50%.

For `CC(C)(C)N(C(=O)c1ccc(Cl)cc1)N(SOc1ccc(Cl)cc1)C(=O)c1ccccc1`, the mortality at 25 mg/kg in [4] was found to be 100%. Further, the mortality at 5 mg/kg in assay [1] was 30%. Besides, the mortality at 2.5 mg/kg in [2] is 0%. The mortality at 10 mg/kg in assay [5] turned out to be 100%.

On to `CCc1ccc(C(=O)N(N(SOc2ccc(Cl)cc2Cl)C(=O)c2cc(C)cc(C)c2)C(C)(C)C)cc1`, for which, in assay [1], the mortality at 5 mg/kg came to 90%. In assay [2], the mortality at 2.5 mg/kg worked out at 40%.

Take `CC(C)(C)N(C(=O)c1ccccc1)N(SOc1ccc(Cl)cc1)C(=O)c1ccccc1`: the mortality at 25 mg/kg in assay [4] turned out to be 100%. Moreover, in assay [3], the mortality at 50 mg/kg was found to be 100%. In addition, the mortality at 10 mg/kg in assay [5] amounted to 0%.

What is called LD50 is the dose at which mortality reaches 50%. As usually defined, the LC50 is the concentration that kills 50% of the test population. For `CCc1ccc(C(=O)NN(C(=O)c2cc(C)cc(C)c2)C(C)(C)C)cc1` [TEBUFENOZIDE], the LD50 is 59.4 mg/kg in assay [6], 1310 mg/kg in [8] and 527 mg/kg in assay [9]. In addition, the LC50 in [7] was 11.2 µg/mL (≈ 31.7 µM). Besides, in [1], the mortality at 5 mg/kg is 95%. The mortality at 2.5 mg/kg in assay [2] was determined as 55%. Also, the mortality at 10 mg/kg in assay [5] came to 100%.

With `COc1cccc(C(=O)NN(C(=O)c2cc(C)cc(C)c2)C(C)(C)C)c1C` [METHOXYFENOZIDE], the mortality at 5 mg/kg in assay [1] amounted to 100%. Moreover, in assay [2], the mortality at 2.5 mg/kg was determined as 100%.

As to `CCc1ccc(C(=O)N(N(SOc2ccc(-c3ccccc3)cc2)C(=O)c2cc(C)cc(C)c2)C(C)(C)C)cc1`, the mortality at 5 mg/kg in [1] came out at 100%. The mortality at 2.5 mg/kg in assay [2] is 90%.

For the compound `CCc1ccc(C(=O)N(N(SOc2ccccc2C(=O)OC)C(=O)c2cc(C)cc(C)c2)C(C)(C)C)cc1`, in [1], the mortality at 5 mg/kg was found to be 100%. In [2], the mortality at 2.5 mg/kg was 60%.

Take `CCc1ccc(C(=O)N(N(SOc2ccc(C(=O)OC)cc2)C(=O)c2cc(C)cc(C)c2)C(C)(C)C)cc1`: in assay [1], the mortality at 5 mg/kg worked out at 100%. The mortality at 2.5 mg/kg in [2] came to 100%.

Turning to `Cc1ccc(OSN(C(=O)c2ccccc2)N(C(=O)c2ccccc2)C(C)(C)C)cc1`, the mortality at 25 mg/kg in [4] was 80%. The mortality at 50 mg/kg in assay [3] was determined as 100%. For the same compound, in assay [5], the mortality at 10 mg/kg was found to be 10%.

On to `CCc1ccc(C(=O)N(N(SOc2ccccc2)C(=O)c2cc(C)cc(C)c2)C(C)(C)C)cc1`, for which, in assay [4], the mortality at 25 mg/kg turned out to be 100%. In addition, the mortality at 50 mg/kg in assay [3] was 100%. For the same compound, the mortality at 5 mg/kg in [1] worked out at 90%. Besides, the mortality at 2.5 mg/kg in [2] was 70%. For the same compound, the mortality at 10 mg/kg in [5] was determined as 100%.
